pKd: −log10 of the molar value. Calls of active or inactive are those of the source. The calls are words filed in the database; no cut-off is given here.

For assay [1], the target named is T1, Estrogen-related receptor gamma (Homo sapiens) (UniProt P62508).
T1 sequence (whole entry): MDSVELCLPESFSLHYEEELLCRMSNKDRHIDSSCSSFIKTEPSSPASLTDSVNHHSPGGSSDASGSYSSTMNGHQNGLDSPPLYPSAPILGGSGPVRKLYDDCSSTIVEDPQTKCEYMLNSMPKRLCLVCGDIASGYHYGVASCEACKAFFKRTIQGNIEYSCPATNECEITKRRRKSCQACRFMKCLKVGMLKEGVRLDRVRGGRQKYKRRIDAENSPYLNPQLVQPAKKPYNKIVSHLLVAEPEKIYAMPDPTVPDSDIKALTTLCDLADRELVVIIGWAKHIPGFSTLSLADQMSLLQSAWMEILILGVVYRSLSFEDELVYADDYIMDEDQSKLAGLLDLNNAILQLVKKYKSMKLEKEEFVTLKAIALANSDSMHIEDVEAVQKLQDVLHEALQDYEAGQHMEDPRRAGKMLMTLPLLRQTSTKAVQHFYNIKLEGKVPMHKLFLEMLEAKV
Briefly: Activation of GAL4-DBD-ERRgamma ligand binding domain (unknown origin) expressed in HEK293FT cells at 2 uM incubated for 24 hrs by mammalian two-hybrid reporter gene assay. Format: cell-based. In short, it runs like this: (§1)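 293FT cells (DMEM, 10% FBS) were seeded at 10,000 cells/well and transfected 18-24 h later with GAL4-DBD-ERRγ-LBD (0.5 ng), pcDNA-PGC-1α (0.5 ng), pFR reporter (25 ng) and pRLTK renilla (3 ng). After 6 h, compound was added at 2 μM for 24 h. Dual luciferase readout, firefly/renilla ratio taken as RLU. Run in triplicate, ≥3 independent experiments.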
Background: Reporter assays use an easily measured gene product as a stand-in for the process of interest.

Assay [2] has as its system MEF. The experiment in a line: Induction of mitochondrial biogenesis in primary mouse embryonic fibroblasts assessed as increase in SDH mRNA expression at 0.5 to 5 uM by quantitative real time PCR assay. Format: functional, cell-based. In short, it runs like this:
(§2)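 MEFs were grown to confluence and held 2 days, then differentiated from day 0 with 5 μg/mL insulin, 1 μM dexamethasone and 0.5 mM IBMX. From day 8, cells received compound in DMEM/10% FBS for 2 more days. Total RNA was extracted with Trizol and reverse transcribed; SYBR qPCR normalized to GAPDH. Mean ± SEM of three independent experiments.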
Background: Quantitative PCR measures a nucleic acid by following its amplification.

The target in assay [3] is T2, Estrogen-related receptor gamma (Mus musculus) (UniProt P62509).
T2 sequence (whole entry): T1 sequence (whole entry)
Briefly: Increase in ERRgamma mediated transcriptional activity in primary mouse embryonic fibroblasts assessed as increase in MCAD mRNA levels by quantitative real time PCR assay. The essentials:
as §2

Assay [4] concerns MEF. Briefly: In vitro induction of white adipose browning in primary mouse embryonic fibroblasts assessed as increase in UCP1 positive adipocytes by Immunofluorescence staining assay. Format: functional, cell-based. The essentials:
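MEF-derived adipocytes on coverslips were treated from day 8 for 2 days. They were fixed in 4% formaldehyde, blocked in 5% BSA for 1 h, stained with rabbit anti-UCP1 (1:1000, 4 °C overnight) and then Alexa Fluor 647 secondary (1:200, 1 h), with DAPI nuclei. Imaged by fluorescence microscopy.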

Assay [5] addresses T1, Estrogen-related receptor gamma (Homo sapiens). Briefly: Activation of GAL4-DBD-ERRgamma ligand binding domain (unknown origin) expressed in HEK293FT cells incubated for 24 hrs by mammalian two-hybrid reporter gene assay. Format: cell-based. The essentials:
as §1

Assay [6] concerns Mus musculus. Briefly: In vivo induction of white adipose browning in C57BL6 mouse subcutaneous white adipose tissue assessed as increase in UCP1 mRNA expression at 20 mg/kg/day, po by real-time PCR assay. It counts as functional, organism-based. In short, it runs like this: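 Male C57BL6 mice (8 weeks) on 60% fat diet received 20 mg/kg compound or vehicle (5% alcohol in PBS) daily by oral gavage for 4 weeks. Subcutaneous white adipose was collected and stored at -80 °C; RNA was analyzed by SYBR qPCR against GAPDH.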

In assay [7] the test system is MEF. Briefly: Induction of mitochondrial biogenesis in primary mouse embryonic fibroblasts at 5 uM incubated for 2 days by electron microscopy. It counts as functional, cell-based. The essentials:
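On day 10, MEF-derived white adipocytes were fixed in 2.5% glutaraldehyde for 1 h, post-fixed in 1% osmic acid for 1 h, dehydrated in graded ethanol and embedded in epoxy. Ultrathin sections were stained with uranyl acetate and lead citrate and examined by transmission electron microscopy.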

The test system of assay [8] is Adipocyte. Briefly: In vitro induction of white adipose browning in mouse white adipocytes differentiated from primary preadipocytes cells of subcutaneous adipose tissue assessed as increase in UCP1 mRNA expression at 1 and 5 uM by real-time PCR assay. Format: functional, cell-based. The essentials: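 Subcutaneous fat preadipocytes were isolated by 0.1% collagenase I digestion (40 min, 37 °C), filtered and cultured. Differentiation used insulin (5 μg/mL), dexamethasone (1 μM) and IBMX (0.5 mM). From day 8, compound was given in DMEM/10% FBS for 2 days. UCP1 mRNA was measured by SYBR qPCR against GAPDH.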

For assay [9], the target named is T2, Estrogen-related receptor gamma (Mus musculus). The experiment in a line: Increase in ERRgamma mediated transcriptional activity in primary mouse embryonic fibroblasts assessed as increase in SHP mRNA levels by quantitative real time PCR assay. In short, it runs like this: as §2
For assay [10], the system named is MEF. The experiment in a line: Induction of mitochondrial biogenesis in primary mouse embryonic fibroblasts assessed as increase in PGC-1alpha mRNA expression at 0.5 to 5 uM by quantitative real time PCR assay. It counts as functional, cell-based. The essentials:
as §2

Assay [11] addresses T1, Estrogen-related receptor gamma (Homo sapiens). Briefly: Binding affinity to ERRgamma (unknown origin) assessed as increase in protein melting temperature by CD spectroscopy. The essentials:
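Purified ERRγ protein was diluted to 0.2 mg/mL in phosphate buffer and incubated overnight with ligand (200 mM DMSO stock). CD ellipticity was read at 200–260 nm in a 1 mm quartz cuvette. Temperature was stepped 1 °C at a time from 30 to 60 °C to obtain Tm.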

The target in assay [12] is T2, Estrogen-related receptor gamma (Mus musculus). The experiment in a line: Increase in ERRgamma mediated transcriptional activity in primary mouse embryonic fibroblasts assessed as increase in ATP5b mRNA levels by quantitative real time PCR assay. The essentials:
as §2

Assay [13] shares this target. Briefly: Increase in ERRgamma mediated transcriptional activity in primary mouse embryonic fibroblasts assessed as increase in ERRalpha mRNA levels by quantitative real time PCR assay. The essentials: as §2
Assay [14] concerns Mus musculus. Briefly: In vivo induction of white adipose browning in C57BL6 mouse subcutaneous white adipose tissue assessed as increase in UCP1 positive stained area at 20 mg/kg/day, po by immunohistochemistry. Format: functional, organism-based. The essentials:
(§3)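 Male C57BL6 mice (8 weeks) on a high-fat diet (60% energy as fat) were gavaged daily for 4 weeks with 20 mg/kg compound or vehicle (5% alcohol in PBS). Adipose tissues were fixed overnight in 4% formaldehyde, paraffin-sectioned and immunostained for UCP1 (1:1000); UCP1-positive area was quantified. Two independent experiments.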

The subject of assay [15] is MEF. The experiment in a line: In vitro induction of white adipose browning in primary mouse embryonic fibroblasts assessed as increase in UCP1 protein expression at 0.5 to 5 uM by Western blot method. Format: functional, cell-based. The essentials: (§4)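 Differentiated MEF adipocytes were treated with compound from day 8 for 2 days. Cells were lysed in RIPA buffer on ice; 40 μg protein was run on 12% SDS-PAGE and blotted to PVDF. Primary antibodies overnight at 4 °C (UCP1 1:1000, SDH 1:4000, MCAD 1:5000, ATP5b 1:1000, β-actin 1:2000), then HRP secondary for 4 h at 4 °C and ECL detection. Three independent experiments.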
In general terms: In western blotting, separated proteins are transferred to a membrane and probed.

In assay [16] the test system is Mus musculus. The experiment in a line: In vivo induction of white adipose browning in C57BL6 mouse interscapularbrown adipose tissue assessed as increase in UCP1 expression at 20 mg/kg/day, po by immunohistochemistry. It counts as functional, organism-based. The following applies: in the assay text read “subcutaneous white adipose tissue” for “interscapularbrown adipose tissue”. The essentials: as §3

The subject of assay [17] is MEF. The experiment in a line: Induction of mitochondrial biogenesis in primary mouse embryonic fibroblasts assessed as increase in CPT1 mRNA expression at 0.5 to 5 uM by quantitative real time PCR assay. It counts as functional, cell-based. In short, it runs like this: as §2
Assay [18] relates to MEF. The experiment in a line: In vitro induction of white adipose browning in primary mouse embryonic fibroblasts assessed as increase in Prdm16 mRNA expression at 0.5 to 5 uM by real-time PCR assay. Format: functional, cell-based. In short, it runs like this:
as §2

Assay [19] has as its system MEF. Briefly: Induction of mitochondrial biogenesis in primary mouse embryonic fibroblasts assessed as increase in COX2 mRNA expression at 0.5 to 5 uM by quantitative real time PCR assay. It counts as functional, cell-based. In short, it runs like this: as §2
For assay [20], the target named is T2, Estrogen-related receptor gamma (Mus musculus). The experiment in a line: Increase in ERRgamma mediated transcriptional activity in primary mouse embryonic fibroblasts assessed as increase in MCAD protein levels at 0.5 to 5 uM by Western blotting method. The essentials: as §4
Assay [21] has as its system MEF. Briefly: Increase ERRgamma mRNA levels in primary mouse embryonic fibroblasts at 0.5 to 5 uM by quantitative real time PCR assay. It counts as functional, cell-based. In short, it runs like this: as §2
Assay [22] deals with MEF. Briefly: In vitro induction of white adipose browning in primary mouse embryonic fibroblasts assessed as increase in UCP1 mRNA expression by real-time PCR assay. It counts as functional, cell-based. In short, it runs like this:
as §2

Assay [23] has as its system MEF. Briefly: Induction of mitochondrial biogenesis in primary mouse embryonic fibroblasts assessed as increase in CS mRNA expression at 0.5 to 5 uM by quantitative real time PCR assay. It counts as functional, cell-based. The essentials:
as §2

Assay [24] deals with T2, Estrogen-related receptor gamma (Mus musculus). The experiment in a line: Increase in ERRgamma mediated transcriptional activity in primary mouse embryonic fibroblasts assessed as increase in ATP5b protein levels at 0.5 to 5 uM by Western blotting method. In short, it runs like this: as §4
The subject of assay [25] is MEF. Briefly: Induction of mitochondrial biogenesis in primary mouse embryonic fibroblasts assessed as increase in SDH protein expression at 0.5 to 5 uM by Western blot method. It counts as functional, cell-based. The essentials:
as §4

For assay [26], the target named is T3, Estrogen-related receptor gamma (Homo sapiens, UniProt P62508).
T3 sequence (P62508 whole entry): T1 sequence (whole entry)
Briefly: Binding affinity to ERRgamma (unknown origin) at 20 degC by isothermal titration calorimetry.

Assay [27] concerns the target T2, Estrogen-related receptor gamma (Mus musculus). The experiment in a line: Increase in ERRgamma mediated transcriptional activity in primary mouse embryonic fibroblasts assessed as increase in ATP5b mRNA levels at 1 uM by quantitative real time PCR assay. The essentials: as §2
The target is the same in assay [28]. Briefly: Increase in ERRgamma mediated transcriptional activity in primary mouse embryonic fibroblasts assessed as increase in SHP mRNA levels at 1 uM by quantitative real time PCR assay. In short, it runs like this: as §2
Assay [29] shares this target. The experiment in a line: Increase in ERRgamma mediated transcriptional activity in primary mouse embryonic fibroblasts assessed as increase in MCAD mRNA levels at 1 uM by quantitative real time PCR assay. In short, it runs like this:
as §2

Assay [30] shares this target. Briefly: Increase in ERRgamma mediated transcriptional activity in primary mouse embryonic fibroblasts assessed as increase in ERRalpha mRNA levels at 1 uM by quantitative real time PCR assay. In short, it runs like this: as §2

`CC(C)c1ccc(Cn2cc(-c3ccccc3)nn2)cc1` registered a fold change (FC) in assay [1] of 1.31.
Same read-out and setting: the figure for `CC(C)c1ccc(/C=N/NC(=O)c2ccc(O)cc2)cc1` is 1.85; for `CC(C)c1ccc(Cn2cc(-c3ccc(O)cc3)nn2)cc1` it is 1.69; for `CC(C)c1cccc(Cn2cc(-c3ccc(O)c(O)c3)nn2)c1` it is 3.32.
Take `Oc1ccc(-c2cn(Cc3ccc(-c4ccccc4)cc3)nn2)cc1O`: the fold change (FC) in assay [1] was 2.56.
As for `CC(C)c1ccc(Cn2cc(-c3ccc(O)c(O)c3)nn2)cc1`, the result in assay [2], in [4], in assay [6], in [7], in assay [8] and in assay [10] was Active. The result in assay [14], in assay [15], in [16], in [17], in assay [18] and in assay [19] was Active. The outcome in assay [20], in assay [21], in assay [23], in assay [24] and in assay [25] was Active. Moreover, the Activity result in assay [3], in assay [5], in assay [9], in assay [12], in assay [13] and in [22] was “Dose-dependent effect” each time. In addition, the ΔTm (usually the change in melting temperature against a reference sample) in [11] is 0.7 °C. Also, the fold change (FC) in assay [1] was determined as 4.98. For the same compound, in [26], the pKd (as a rule, the Kd on a negative log10 scale, so that one unit is a factor of ten) is 4.34.
In [1], `Cc1ccc(Cn2cc(-c3ccc(O)c(O)c3)nn2)cc1` gave a fold change (FC) of 2.9.
As for `CC(C)c1ccc(Cn2cc(-c3ccccc3O)nn2)cc1`, the outcome in [27], in [28], in assay [29] and in assay [30] was inactive. Further, the fold change (FC) in assay [1] came out at 1.1.
`Oc1ccc(-c2cn(Cc3ccccc3)nn2)cc1O` returned a fold change (FC) in assay [1] of 1.43.
`CC(C)c1ccc(Cn2cc(-c3cccc(O)c3)nn2)cc1` displayed a fold change (FC) in assay [1] of 2.21.
`CC(C)(C)c1ccc(Cn2cc(-c3ccc(O)c(O)c3)nn2)cc1` yielded a fold change (FC) in [1] of 4.18.
For `CC(C)c1ccccc1Cn1cc(-c2ccc(O)c(O)c2)nn1`, the fold change (FC) in assay [1] turned out to be 2.4.
